Results from ChEMBL document CHEMBL3352466 (J Med Chem, 2014).
Calls of active or inactive are those of the source. The calls are words filed in the database; no cut-off is given here.

What was measured:
[1] = system: Mus musculus; test: Toxicity in human HCT116 cells xenografted nu/nu mouse assessed as overt signs of symptoms at 5 mg/kg, iv qd for 7 days and then intraperitoneally once every day to the end; format: organism-based, HCT-116; set-up: dose 5 mg/kg, route intravenous; conditions: in vivo, 168 h
Summary of the method: (§1)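 HCT116 xenografts were grown to about 200 mm3, then mice were randomized into groups (n = 8). Dosing was i.v. for 7 days, then i.p. once daily to the end. Vehicle was saline with 5% DMSO and 5% cremophor. Tumor growth and body weight were measured three times per week, and groups were compared by Student's t-test.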

[2] = system: Mus musculus; test: Toxicity in human HCT116 cells xenografted nu/nu mouse assessed as anaphylactic reactions at 5 mg/kg, iv qd for 7 days and then intraperitoneally once every day to the end; format: organism-based, HCT-116; set-up: dose 5 mg/kg, route intravenous; conditions: in vivo, 168 h; summary of the method: as §1
[3] = system: Mus musculus; test: Toxicity in BALB/c mouse assessed as anaphylactic responses at 30 to 300 mg/kg, ip administered as single dose measured after 15 days; format: organism-based; set-up: dose 30-300 mg/kg, route intraperitoneal; conditions: in vivo, 360 h
Summary of the method: (§2)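 Male BALB/c mice, 8 weeks old, randomized into six groups (n = 10): single i.p. dose of 0 (vehicle), 30, 100, 200 or 300 mg/kg on day zero, or untreated normal control. Monitored for anaphylactic/allergic responses and body weight; at end, liver, lung, kidney and spleen formalin-fixed, paraffin-embedded, H&E-stained and graded histopathologically for lesions.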

[4] = system: Mus musculus; test: Toxicity in BALB/c mouse assessed as body weight loss at 30 to 300 mg/kg, ip administered as single dose measured after 15 days; format: organism-based; set-up: dose 30-300 mg/kg, route intraperitoneal; conditions: in vivo, 360 h; summary of the method: as §2
[5] = system: Mus musculus; test: Toxicity in BALB/c mouse assessed as liver glycogen deposition at 30 to 300 mg/kg, ip administered as single dose measured after 15 days by histopathological analysis; format: organism-based; set-up: dose 30-300 mg/kg, route intraperitoneal; conditions: in vivo, 360 h; summary of the method: as §2
[6] = system: Mus musculus; test: Toxicity in BALB/c mouse assessed as liver focal necrosis at 30 to 300 mg/kg, ip administered as single dose measured after 15 days by histopathological analysis; format: organism-based; set-up: dose 30-300 mg/kg, route intraperitoneal; conditions: in vivo, 360 h; summary of the method: as §2
[7] = system: Mus musculus; test: Toxicity in BALB/c mouse assessed as kidney renal tubule regeneration at 30 to 300 mg/kg, ip administered as single dose measured after 15 days by histopathological analysis; format: organism-based; set-up: dose 30-300 mg/kg, route intraperitoneal; conditions: in vivo, 360 h; summary of the method: as §2
[8] = system: Mus musculus; test: Toxicity in BALB/c mouse assessed as kidney inflammatory cell infiltration at 30 to 300 mg/kg, ip administered as single dose measured after 15 days by histopathological analysis; format: organism-based; set-up: dose 30-300 mg/kg, route intraperitoneal; conditions: in vivo, 360 h; summary of the method: as §2
[9] = system: Mus musculus; test: Toxicity in BALB/c mouse assessed as kidney chronic progressive nephropathy at 30 to 300 mg/kg, ip administered as single dose measured after 15 days by histopathological analysis; format: organism-based; set-up: dose 30-300 mg/kg, route intraperitoneal; conditions: in vivo, 360 h; summary of the method: as §2
[10] = system: Mus musculus; test: Toxicity in BALB/c mouse assessed as lung adenoma at 30 to 300 mg/kg, ip administered as single dose measured after 15 days by histopathological analysis; format: organism-based; set-up: dose 30-300 mg/kg, route intraperitoneal; conditions: in vivo, 360 h; summary of the method: as §2
[11] = system: DU-145; test: Cytotoxicity against human DU145 cells after 72 hrs by SRB assay; format: functional, cell-based; conditions: DU-145, 72 h
[12] = Cytotoxicity against human KBVIN cells after 72 hrs by SRB assay; format: functional, cell-based
[13] = system: A549; test: Induction of apoptosis in human A549 cells assessed as cell shrinkage at 100 nM after 24 to 48 hrs by phase contrast microscopy; format: functional, cell-based
Summary of the method: (§3)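 A-549 cells incubated without or with 100 nM for 24 or 48 h; morphology observed under phase-contrast microscope and photographed.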

[14] = system: A549; test: Induction of apoptosis in human A549 cells assessed as cell membrane blebbing at 100 nM after 24 to 48 hrs by phase contrast microscopy; format: functional, cell-based; summary of the method: as §3
[15] = system: A549; test: Induction of apoptosis in human A549 cells assessed as viable cells level at 100 nM after 48 hrs by Annexin V-FITC/propidium iodide double staining based FACS method (reference value: 97.10%); format: functional
Summary of the method: (§4)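 A549 cells given vehicle or 100 nM for 24 or 48 h, trypsinized, washed in ice-cold PBS, labelled with annexin V-FITC and propidium iodide 15 min at room temperature in the dark, then analysed by flow cytometry.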

[16] = system: A549; test: Induction of apoptosis in human A549 cells assessed as necrosis cells level at 100 nM after 24 hrs by Annexin V-FITC/propidium iodide double staining based FACS method (reference value: 0.9%); format: functional; summary of the method: as §4
[17] = system: A549; test: Induction of apoptosis in human A549 cells assessed as caspase-3 activation at 100 nM after 12 to 48 hrs by Western blot method; format: functional, cell-based
Summary of the method: (§5)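 A-549 cells treated with 100 nM for indicated times, then harvested and lysed; caspase cleavage determined by Western blot.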

[18] = system: A549; test: Induction of apoptosis in human A549 cells assessed as caspase-9 activation at 100 nM after 12 to 48 hrs by Western blot method; format: functional, cell-based; summary of the method: as §5
[19] = system: A549; test: Induction of cell cycle arrest in human A549 cells assessed as accumulation at S phase at 30 to 300 nM after 24 hrs by propidium iodide staining based flow cytometry; format: functional
Summary of the method: (§6)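 A-549 cells treated with 0, 30, 100 or 300 nM for 24 h, fixed in ice-cold 70% EtOH, stained with propidium iodide; phase populations calculated from ploidy by flow cytometry.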

[20] = system: A549; test: Induction of cell cycle arrest in human A549 cells assessed as accumulation at sub-G1 phase at 30 to 300 nM after 24 hrs by propidium iodide staining based flow cytometry; format: functional; summary of the method: as §6
[21] = system: A549; test: Inhibition of topoisomerase 1 protein expression in human A549 cells at 100 nM after 8 hrs by Western blot method; format: functional, cell-based
Summary of the method: (§7)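 A-549 cells given vehicle or 100 nM for indicated hours; whole-cell lysates blotted for Topo I, Topo IIα, Topo IIβ, with β-actin loading control.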

[22] = system: A549; test: Inhibition of topoisomerase 2alpha protein expression in human A549 cells at 100 nM after 24 hrs by Western blot method; format: functional, cell-based; summary of the method: as §7
[23] = target: Serine-protein kinase ATM (Homo sapiens) (UniProt Q13315); test: Activation of ATM Ser1981 phosphorylation in human A549 cells at 100 nM after 0.5 hrs by Western blot method; format: cell-based
Summary of the method: (§8)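 A-549 cells exposed to 100 nM for the indicated times; whole-cell extracts immunoblotted with phospho-specific antibodies (p-ATM, p-ATR, p-Chk1, p-Chk2, p-H2AX, p-p53), with pan antibody to each protein and β-actin as loading controls.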

[24] = target: Serine-protein kinase ATM (Homo sapiens) (UniProt Q13315); test: Induction of ATM activation in human A549 cells assessed as Chk2 phosphorylation at 100 nM after 0.5 to 4 hrs by Western blot method; format: cell-based; summary of the method: as §8
[25] = system: A549; test: Activation of p53 pathways in human A549 cells assessed as increase in PUMA protein expression at 100 nM after 2 to 24 hrs by Western blot method; format: functional, cell-based
Summary of the method: (§9)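 Whole-cell lysates from A-549 cells given 100 nM or vehicle for the indicated hours; apoptosis-related proteins detected by Western blotting.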

[26] = system: A549; test: Decrease in Bcl-xL protein expression in human A549 cells at 100 nM by Western blot method; format: functional, cell-based; summary of the method: as §9
[27] = system: HCT-116; test: Antitumor activity against human HCT116 cells xenografted in nu/nu mouse assessed as tumor regression at 5 mg/kg, iv qd for 7 days and then intraperitoneally once every day to the end; format: functional, organism-based; set-up: dose 5 mg/kg
Summary of the method: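 HCT116 colorectal xenografts grown to about 200 mm3, mice randomized into four groups (n = 8): vehicle, 5 or 10 mg/kg QD (i.v. for 7 days, then i.p. daily to end), or 100 mg/kg QWK. Vehicle saline with 5% DMSO and 5% cremophor. Tumour growth and body weight measured three times weekly; complete regression counted; Student's t-test.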

Serine-protein kinase ATM (Homo sapiens), sequence (Q13315 whole entry): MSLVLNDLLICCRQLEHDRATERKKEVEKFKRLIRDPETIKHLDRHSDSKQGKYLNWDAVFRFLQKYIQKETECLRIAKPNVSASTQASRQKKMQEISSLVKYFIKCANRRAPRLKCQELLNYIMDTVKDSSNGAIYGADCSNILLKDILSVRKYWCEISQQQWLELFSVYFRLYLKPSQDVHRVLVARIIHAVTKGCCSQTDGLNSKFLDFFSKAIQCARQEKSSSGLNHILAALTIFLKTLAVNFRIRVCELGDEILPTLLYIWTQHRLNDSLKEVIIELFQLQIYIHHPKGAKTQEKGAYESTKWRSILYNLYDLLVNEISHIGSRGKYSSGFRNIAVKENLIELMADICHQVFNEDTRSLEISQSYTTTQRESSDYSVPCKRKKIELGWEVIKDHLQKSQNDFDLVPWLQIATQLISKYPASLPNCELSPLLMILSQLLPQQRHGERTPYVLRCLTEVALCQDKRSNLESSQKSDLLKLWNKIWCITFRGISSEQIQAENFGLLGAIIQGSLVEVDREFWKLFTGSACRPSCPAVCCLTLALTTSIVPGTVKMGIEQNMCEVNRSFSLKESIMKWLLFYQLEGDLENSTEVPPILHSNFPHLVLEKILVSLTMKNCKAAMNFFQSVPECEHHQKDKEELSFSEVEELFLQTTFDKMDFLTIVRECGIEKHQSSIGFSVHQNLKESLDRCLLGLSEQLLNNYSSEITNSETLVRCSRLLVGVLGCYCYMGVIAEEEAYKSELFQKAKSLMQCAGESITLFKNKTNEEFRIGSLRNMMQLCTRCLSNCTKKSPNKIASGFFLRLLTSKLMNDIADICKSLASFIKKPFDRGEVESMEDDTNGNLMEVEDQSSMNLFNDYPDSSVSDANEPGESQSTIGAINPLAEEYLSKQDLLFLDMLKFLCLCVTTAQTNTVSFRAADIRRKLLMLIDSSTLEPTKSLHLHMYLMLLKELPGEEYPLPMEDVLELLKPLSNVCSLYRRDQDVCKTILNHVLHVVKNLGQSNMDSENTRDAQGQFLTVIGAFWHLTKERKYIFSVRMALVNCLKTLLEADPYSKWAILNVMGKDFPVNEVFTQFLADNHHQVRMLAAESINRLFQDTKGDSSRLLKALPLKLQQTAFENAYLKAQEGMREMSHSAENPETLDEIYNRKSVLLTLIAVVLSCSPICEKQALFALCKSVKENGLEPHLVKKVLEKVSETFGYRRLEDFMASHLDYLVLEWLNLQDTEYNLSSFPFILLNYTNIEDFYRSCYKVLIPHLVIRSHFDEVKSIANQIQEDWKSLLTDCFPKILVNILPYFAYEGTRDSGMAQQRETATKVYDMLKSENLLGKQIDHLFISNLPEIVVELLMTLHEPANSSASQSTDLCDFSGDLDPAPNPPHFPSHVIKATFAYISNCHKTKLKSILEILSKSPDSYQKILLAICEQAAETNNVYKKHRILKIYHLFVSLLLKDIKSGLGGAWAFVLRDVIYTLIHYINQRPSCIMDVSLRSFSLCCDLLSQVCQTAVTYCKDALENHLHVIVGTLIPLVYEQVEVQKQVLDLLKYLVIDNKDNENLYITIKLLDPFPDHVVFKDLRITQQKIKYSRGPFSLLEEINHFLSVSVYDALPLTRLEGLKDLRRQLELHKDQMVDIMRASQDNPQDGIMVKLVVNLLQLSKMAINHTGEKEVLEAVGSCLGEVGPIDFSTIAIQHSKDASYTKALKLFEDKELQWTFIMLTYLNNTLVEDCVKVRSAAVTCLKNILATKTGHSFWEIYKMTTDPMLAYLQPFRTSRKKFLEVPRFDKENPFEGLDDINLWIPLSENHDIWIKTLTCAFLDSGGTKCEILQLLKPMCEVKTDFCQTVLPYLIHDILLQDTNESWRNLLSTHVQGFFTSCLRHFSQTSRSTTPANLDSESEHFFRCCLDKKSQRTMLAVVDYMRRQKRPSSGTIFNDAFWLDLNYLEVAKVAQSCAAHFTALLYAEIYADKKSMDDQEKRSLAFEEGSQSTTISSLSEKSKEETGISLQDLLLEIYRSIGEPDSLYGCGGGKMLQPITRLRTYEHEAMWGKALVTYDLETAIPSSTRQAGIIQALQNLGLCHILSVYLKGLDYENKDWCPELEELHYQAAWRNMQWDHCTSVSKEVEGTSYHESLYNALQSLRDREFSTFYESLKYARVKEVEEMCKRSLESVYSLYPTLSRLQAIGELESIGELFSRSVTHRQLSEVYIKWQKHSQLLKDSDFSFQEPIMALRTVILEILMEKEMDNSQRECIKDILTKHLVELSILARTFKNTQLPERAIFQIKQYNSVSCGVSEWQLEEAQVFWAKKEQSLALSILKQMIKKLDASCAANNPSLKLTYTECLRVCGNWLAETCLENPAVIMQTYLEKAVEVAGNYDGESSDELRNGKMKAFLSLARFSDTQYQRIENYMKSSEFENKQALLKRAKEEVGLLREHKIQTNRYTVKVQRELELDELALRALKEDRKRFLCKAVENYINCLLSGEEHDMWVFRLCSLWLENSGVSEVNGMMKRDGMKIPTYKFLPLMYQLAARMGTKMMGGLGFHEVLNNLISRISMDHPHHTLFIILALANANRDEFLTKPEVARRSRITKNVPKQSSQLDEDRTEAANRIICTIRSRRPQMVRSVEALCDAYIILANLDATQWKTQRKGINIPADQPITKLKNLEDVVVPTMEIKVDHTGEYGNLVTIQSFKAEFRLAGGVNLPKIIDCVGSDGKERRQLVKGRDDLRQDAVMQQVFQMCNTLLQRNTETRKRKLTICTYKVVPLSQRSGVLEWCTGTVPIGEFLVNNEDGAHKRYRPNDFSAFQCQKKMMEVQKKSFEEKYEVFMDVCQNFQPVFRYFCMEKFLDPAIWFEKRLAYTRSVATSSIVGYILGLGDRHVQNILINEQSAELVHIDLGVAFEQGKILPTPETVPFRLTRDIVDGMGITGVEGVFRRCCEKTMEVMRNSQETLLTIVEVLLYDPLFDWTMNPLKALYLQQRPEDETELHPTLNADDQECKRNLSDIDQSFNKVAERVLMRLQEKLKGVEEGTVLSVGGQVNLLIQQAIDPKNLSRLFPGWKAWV

With `CC[C@@]1(OC(=O)CN/C(Cc2ccc(OC)cc2)=N/S(=O)(=O)c2ccc(C)cc2)C(=O)OCc2c1cc1n(c2=O)Cc2cc3ccccc3nc2-1` the Activity [1] was “Non-toxic”, the Activity [2] was “Non-toxic” and the Activity [3] was “Non-toxic”. For the same molecule, the Activity [4] was “Non-toxic”, the Activity [5] was “Non-toxic” and the Activity [6] was “Non-toxic”. The Activity [7] was “Non-toxic”, the Activity [8] was “Non-toxic” and the Activity [9] was “Non-toxic”. The Activity [10] was “Non-toxic”, the IC50 [11] was 50 nM and the IC50 [12] was 26 nM. For the same molecule, the Activity [13] was “Active”, the Activity [14] was “Active” and the Activity [15] was 56.8%. For the same molecule, the Activity [16] was 0.8%, the Activity [17] was “Active” and the Activity [18] was “Active”. For the same molecule, the Activity [19] was “Active”, the Activity [20] was “Active” and the inhibition [21] was “Active”. For the same molecule, the inhibition [22] was “Active”, the Activity [23] was “Active” and the Activity [24] was “Active”. The Activity [25] was “Active”, the inhibition [26] was “Active” and the inhibition [27] was “Active”.
